Experiments:
[1] = test system: Hepatitis C virus; test: Antiviral activity against Hepatitis C virus subtype 1b infected in human Huh7 cells assessed as inhibition of viral RNA replication; type: functional, organism-based, Hepacivirus hominis, genotype 1b, Huh-7
In short: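 Stable subgenomic HCV genotype 1b replicon in Huh-7 cells carrying a modified luciferase reporter. EC50 from duplicate or more determinations. Some inhibitors were also run in a 72 h replicon format, with HCV RNA normalized to total cellular RNA. Cytotoxicity checked as TC50.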

[2] = Inhibition of histidine-tagged HCV NS5Bdelta21 by scintillation proximity assay; parameters: species or system Hepacivirus hominis
In short: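 Soluble truncated NS5B at 12 nM. Reaction contains 0.01% w/v BSA, with no dodecyl-β-D-maltoside or IGEPAL. Other conditions follow an earlier method. IC50 is the mean of duplicate experiments on two separate weighings.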

[3] = Inhibition of calf thymus DNA-directed RNA polymerase 2; parameters: species or system Bos taurus
[4] = Hepatitis C virus, genotype 1b, Huh-7, read-out: EC50

| EC50 ([1]; huh-7) | Structure (SMILES) | IC50 [2] | EC50 [1, 4] | IC50 [3] |
| --- | --- | --- | --- | --- |
| Not Active | O=C(O)c1ccc2c(c1)nc(-c1ccoc1)n2C1CCCCC1 | 1100 nM | – | – |
| – | CN(C)C(=O)Cn1c(-c2ccccc2)c(C2CCCCC2)c2ccc(C(=O)O)cc21 | 40 nM | 1400 nM | > 250000 nM |
| – | O=C(O)c1ccc2c(C3CCCCC3)c(-c3ccccc3)n(CC(=O)N3CCOCC3)c2c1 | 70 nM | 700 nM | > 250000 nM |
| – | O=C(O)c1ccc2c(C3CCCCC3)c(-c3ccoc3)[nH]c2c1 | 30 nM | 6700 nM | – |
| – | O=C(O)c1ccc2c(C3CCCCC3)c(-c3cc4ccccc4s3)n(CC(=O)N3CCC(N4CCCC4)CC3)c2c1 | 160 nM | 1000 nM | > 250000 nM |
| – | Cn1c(-c2ccoc2)c(C2CCCCC2)c2ccc(C(=O)N[C@@H](Cc3c[nH]c4ccc(O)cc34)c3cscn3)cc21 | 100 nM | 50 nM | – |
| – | CN(CCc1ccncc1)C(=O)Cn1c(-c2ccoc2)c(C2CCCCC2)c2ccc(C(=O)O)cc21 | 30 nM | 630 nM | > 250000 nM |
| – | O=C(O)c1ccc2c(C3CCCCC3)c(-c3ccoc3)n(CC(=O)N3CCCC3)c2c1 | 40 nM | – | > 250000 nM |
| – | CCN(Cc1ccncc1)C(=O)Cn1c(-c2ccoc2)c(C2CCCCC2)c2ccc(C(=O)O)cc21 | 40 nM | – | > 250000 nM |
| – | CCN(CC)CCN(C)C(=O)Cn1c(-c2ccoc2)c(C2CCCCC2)c2ccc(C(=O)O)cc21 | 30 nM | 460 nM | > 250000 nM |
| – | CN(C)CCCN(C)C(=O)Cn1c(-c2ccoc2)c(C2CCCCC2)c2ccc(C(=O)O)cc21 | 20 nM | 580 nM | > 250000 nM |
| – | O=C(O)c1ccc2c(C3CCCCC3)c(-c3ccco3)n(CC(=O)N3CCC(N4CCCC4)CC3)c2c1 | 30 nM | 1200 nM | > 250000 nM |
| – | Cc1cccc(C)c1Cn1c(-c2ccoc2)c(C2CCCCC2)c2ccc(C(=O)O)cc21 | > 138000 nM | – | – |
| – | O=C(O)c1ccc2c(C3CCCCC3)c(-c3cnccn3)n(CC(=O)N3CCC(N4CCCC4)CC3)c2c1 | 60 nM | 10000 nM | > 250000 nM |
| – | O=C(O)c1ccc2c(C3CCCCC3)c(-c3ccoc3)n(CC(=O)N3CCC(N4CCCCC4)CC3)c2c1 | 30 nM | 780 nM | > 250000 nM |
| – | O=C(O)c1ccc2c(C3CCCCC3)c(-c3ccsc3)n(CC(=O)N3CCC(N4CCCC4)CC3)c2c1 | 30 nM | 1000 nM | > 250000 nM |

| EC50 ([1]; huh-7) | Structure (SMILES) | IC50 [2] | EC50 [1, 4] | IC50 [3] |
| --- | --- | --- | --- | --- |
| – | O=C(O)c1ccc2c(C3CCCCC3)c(-c3ccoc3)n(Cc3ccccc3)c2c1 | 250 nM | – | – |
| – | O=C(O)c1ccc2c(C3CCCCC3)c(-c3ccoc3)n(CC(=O)N3CCN(CCO)CC3)c2c1 | 20 nM | 1300 nM | > 250000 nM |
| – | CN1CCCN(C(=O)Cn2c(-c3ccoc3)c(C3CCCCC3)c3ccc(C(=O)O)cc32)CC1 | 20 nM | 330 nM | > 250000 nM |
| – | O=C(O)c1ccc2c(C3CCCCC3)c(-c3ccoc3)n(CC(=O)N3CCC(CCO)CC3)c2c1 | 70 nM | 1300 nM | > 250000 nM |
| – | Cc1ccccc1Cn1c(-c2ccoc2)c(C2CCCCC2)c2ccc(C(=O)O)cc21 | 290 nM | – | – |
| – | CN(C)C(=O)Cn1c(-c2cccs2)c(C2CCCCC2)c2ccc(C(=O)O)cc21 | 20 nM | 600 nM | > 250000 nM |
| – | COCCN(C)C(=O)Cn1c(-c2ccoc2)c(C2CCCCC2)c2ccc(C(=O)O)cc21 | 50 nM | 1300 nM | > 250000 nM |
| – | O=C(O)c1ccc2c(C3CCCCC3)c(-c3ccccn3)n(CC(=O)N3CCOCC3)c2c1 | – | – | > 250000 nM |
| – | O=C(O)c1ccc2c(C3CCCCC3)c(-c3cnccn3)n(CC(=O)N3CCOCC3)c2c1 | 100 nM | – | > 250000 nM |
| – | O=C(O)c1ccc(Cn2c(-c3ccoc3)c(C3CCCCC3)c3ccc(C(=O)O)cc32)cc1 | 40 nM | – | – |
| – | O=C(O)c1ccc2c(C3CCCCC3)c(-c3ccoc3)n(CCO)c2c1 | 100 nM | > 10000 nM | – |
| – | O=C(O)c1ccc2c(C3CCCCC3)c(-c3cc4ccccc4s3)n(CC(=O)N3CCOCC3)c2c1 | 160 nM | 1100 nM | > 250000 nM |
| – | CCn1c(-c2ccoc2)c(C2CCCCC2)c2ccc(C(=O)O)cc21 | 70 nM | > 10000 nM | – |
| – | C=CCn1c(-c2ccoc2)c(C2CCCCC2)c2ccc(C(=O)O)cc21 | 80 nM | > 10000 nM | – |
| – | CNC(=O)Cn1c(-c2ccoc2)c(C2CCCCC2)c2ccc(C(=O)O)cc21 | 50 nM | 2000 nM | > 250000 nM |
| – | CN(C(=O)Cn1c(-c2ccoc2)c(C2CCCCC2)c2ccc(C(=O)O)cc21)C1CCCCC1 | 110 nM | – | > 250000 nM |

Reference: ChEMBL document CHEMBL1156857, “N-Acetamideindolecarboxylic acid allosteric 'finger-loop' inhibitors of the hepatitis C virus NS5B polymerase: discovery and initial optimization studies” (Bioorg Med Chem Lett, 2010)
